The source of these data is ChEMBL document CHEMBL1135925, “Exploration of the pharmacophore of 3-alkyl-5-arylimidazolidinediones as new CB(1) cannabinoid receptor ligands and potential antagonists: synthesis, lipophilicity, affinity, and molecular modeling” (J Med Chem, 2002).

Data set [1] is described as follows: Capacity factor (log Kw) was measured. Type of data set: ADME. The conditions noted are these: RP-HPLC, methanol/phosphate buffer pH 7.4, extrapolated to 0% methanol. A digest of the protocol: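 RP-HPLC on a C18 column (250 mm × 4.6 mm, 5 μm particles), UV detection at 250 nm. Four mobile phases of methanol/0.1 M phosphate buffer pH 7.4 (90:10, 80:20, 75:25, 70:30 v/v). k' = (tr − t0)/t0, with t0 the column dead time. Calibrated against reference solutes of known log P (0.64–3.30), and log kw indices correlated with log P.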

A short description of data set [2]: Lipophilicity (calculated by CLIP).
Data set [3] concerns the target Cannabinoid receptor 1 (Homo sapiens) (UniProt P21554). The experiment in a line: Percent displacement of [3H]-SR-141716A, by compound at 10 uM, in transfected CHO cells expressing the human cannabinoid receptor 1. Type of data set: cell-based. The essentials:
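Membranes (60 μg) from CHO cells expressing human CB1, cultured in Ham F12 with 10% FCS and G418. Test compound screened at 10 μM against 1 nM [3H]-SR-141716A, 1 h at 30 °C, in 50 mM Tris-HCl pH 7.4 with 3 mM MgCl2, 1 mM EDTA and 0.1% BSA. Nonspecific binding defined with 10 μM WIN-55,212-2 or CP-55,940. PEI-treated GF/C filtration, scintillation counting, triplicates, n = 3–5.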
In general terms: Displacement assays read how much labelled ligand stays bound in the presence of the test substance.

Chain of Cannabinoid receptor 1 (Homo sapiens) (P21554 whole entry): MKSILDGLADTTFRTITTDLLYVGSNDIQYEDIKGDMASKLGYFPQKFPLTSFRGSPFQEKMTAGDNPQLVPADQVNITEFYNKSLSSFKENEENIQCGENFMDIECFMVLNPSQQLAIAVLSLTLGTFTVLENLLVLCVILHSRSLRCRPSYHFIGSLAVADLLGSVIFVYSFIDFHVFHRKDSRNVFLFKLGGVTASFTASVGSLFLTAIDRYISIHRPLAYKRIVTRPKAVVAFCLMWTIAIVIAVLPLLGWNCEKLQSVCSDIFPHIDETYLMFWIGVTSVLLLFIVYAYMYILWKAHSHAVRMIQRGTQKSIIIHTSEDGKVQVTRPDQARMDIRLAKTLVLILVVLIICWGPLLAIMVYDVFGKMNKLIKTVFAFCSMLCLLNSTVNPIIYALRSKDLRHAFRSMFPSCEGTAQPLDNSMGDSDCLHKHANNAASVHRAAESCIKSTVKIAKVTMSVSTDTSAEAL

Regarding `O=C1NC(c2ccccc2)(c2ccccc2)C(=O)N1CCN1CCCCC1`, the “Log Kw” value in data set [1] is given as 4.11. Further, in data set [2], the CLIP is recorded as 3.83.
As for `O=C1NC(c2ccc(Br)cc2)(c2ccc(Br)cc2)C(=O)N1CCN1CCOCC1`, the “Log Kw” value in data set [1] was 4.5. The CLIP in data set [2] was 3.86.
For `Cc1ccc(C2(c3ccc(C)cc3)NC(=O)N(CCN3CCOCC3)C2=O)cc1`, the CLIP in data set [2] is 3.49.
`O=C1NC(Cc2c[nH]c3ccccc23)C(=O)N1CCc1ccccc1` (stereo unspecified): the Displacement in data set [3] came to 64%. Besides, the CLIP in data set [2] is recorded as 2.31.
On to `O=C1NC(Cc2c[nH]c3ccccc23)C(=O)N1Cc1cccc2ccccc12` (stereo unspecified), for which the Displacement in data set [3] was 59.8%. In data set [1], the “Log Kw” value is listed as 3.08. Moreover, the CLIP in data set [2] was 2.92.
As for `CCCCCCCN1C(=O)NC(c2ccc(Br)cc2)(c2ccc(Br)cc2)C1=O`, in data set [1], the “Log Kw” value was 6.65. Also, in data set [2], the CLIP is recorded as 7.45.
As for `CCCCCCN1C(=O)NC(c2ccc(C)cc2)(c2ccc(C)cc2)C1=O`, the CLIP in data set [2] is recorded as 6.48.
Consider `CCCCCCCCN1C(=O)NC(c2ccc(Br)cc2)(c2ccc(Br)cc2)C1=O`, for which the CLIP in data set [2] is 7.99.
On the same count and under the same terms, the same measure for `CCCCCCCCN1C(=O)NC(c2ccccc2)(c2ccccc2)C1=O`: 6.5; for `COc1ccc(C2(c3ccc(OC)cc3)NC(=O)N(CCN3CCOCC3)C2=O)cc1`: 2.73.
Regarding `CCCCCCN1C(=O)NC(Cc2c[nH]c3ccccc23)C1=O` (stereo unspecified), in data set [3], the Displacement stood at 28.8%. Further, the “Log Kw” value in data set [1] is given as 3.17. Moreover, the CLIP in data set [2] is recorded as 3.21.
On to `CCCCCCN1C(=O)NC(c2ccc(OC)cc2)(c2ccc(OC)cc2)C1=O`, for which the CLIP in data set [2] was 5.81.
Same read-out and setting: the same measure for `O=C1NC(c2ccc(Br)cc2)(c2ccc(Br)cc2)C(=O)N1CCCO`: 3.76.
Take `O=C1NC(c2ccccc2)(c2ccccc2)C(=O)N1Cc1ccccc1`: in data set [2], the CLIP was 4.11.
Still for that read-out and setting: the same measure for `CCCCCCCN1C(=O)NC(c2ccc(C)cc2)(c2ccc(C)cc2)C1=O`: 7.04.
With `CCCCN1C(=O)NC(c2ccccc2)(c2ccccc2)C1=O`, the “Log Kw” value in data set [1] was 3.46. The CLIP in data set [2] is recorded as 4.26.
As to `CCCCCCCCN1C(=O)NC(c2ccc(F)cc2)(c2ccc(F)cc2)C1=O`, the CLIP in data set [2] is reported as 6.94.
With `CCCCCCN1C(=O)NC(c2ccccc2)(c2ccccc2)C1=O`, the “Log Kw” value in data set [1] is given as 4.32. Further, the CLIP in data set [2] is recorded as 5.37.
With `CCCCCCN1C(=O)NC(c2ccc(Br)cc2)(c2ccc(Br)cc2)C1=O`, in data set [1], the “Log Kw” value is given as 6.14. Besides, the CLIP in data set [2] is given as 6.87.
`O=C1NC(Cc2c[nH]c3ccccc23)C(=O)N1CCCc1ccccc1` (stereo unspecified) returned a Displacement in data set [3] of 44.3%. The CLIP in data set [2] is 2.8.
With `CCCCCN1C(=O)NC(c2ccccc2)(c2ccccc2)C1=O`, the CLIP in data set [2] was 4.8.
For `CCCN1C(=O)NC(c2ccccc2)(c2ccccc2)C1=O`, in data set [1], the “Log Kw” value is reported as 2.93. In data set [2], the CLIP is 3.84.
With `CCCCCCN1C(=O)NC(c2ccc(F)cc2)(c2ccc(F)cc2)C1=O`, the CLIP in data set [2] is listed as 5.81.
On to `CCCCCCCN1C(=O)NC(c2ccc(F)cc2)(c2ccc(F)cc2)C1=O`, for which the CLIP in data set [2] was 6.42.
Consider `CN(C)CCN1C(=O)NC(c2ccccc2)(c2ccccc2)C1=O`, for which the “Log Kw” value in data set [1] is given as 3. In data set [2], the CLIP is listed as 2.83.
For `O=C1NC(c2ccc(F)cc2)(c2ccc(F)cc2)C(=O)N1CCN1CCOCC1`, the CLIP in data set [2] is recorded as 2.81.
For the compound `CCCCN1C(=O)NC(Cc2c[nH]c3ccccc23)C1=O` (stereo unspecified), the Displacement in data set [3] is < 5%. The “Log Kw” value in data set [1] is reported as 2.35. Moreover, in data set [2], the CLIP is listed as 2.21.
As for `O=C1NC(c2ccccc2)(c2ccccc2)C(=O)N1CCN1CCOCC1`, the CLIP in data set [2] is given as 2.16.
On to `CC(C)N1C(=O)NC(c2ccccc2)(c2ccccc2)C1=O`, for which the Displacement in data set [3] was < 5%. Besides, in data set [2], the CLIP is given as 2.89.
